# Assay results from ChEMBL document CHEMBL4477185, “Anacardic Acids from Knema hookeriana as Modulators of Bcl-xL/Bak and Mcl-1/Bid Interactions” (J Nat Prod, 2016).
# The source made the active and inactive calls. No cut-off for these calls is given here.
# Columns and labels:
# [1] = target: Induced myeloid leukemia cell differentiation protein Mcl-1/BH3-interacting domain death agonist (Homo sapiens, UniProt Q07820); assay: Inhibition of His-tagged Mcl-1/5-carboxyfluorescein-Bid (unknown origin) after 1 hr by fluorescence polarization assay; assay type: protein assay
# In short: (§1)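 Fluorescence polarization competition: a small molecule competes with a fluorescent-tagged BH3 peptide (Bak for Bcl-xL, Bid for Mcl-1) for binding to the anti-apoptotic protein. Run in triplicate.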
# [2] = target: Bcl-xL/BAK (Homo sapiens, UniProt Q07817); assay: Inhibition of His-tagged Bcl-xL/5-carboxyfluorescein-Bak (unknown origin) after 1 hr by fluorescence polarization assay; assay type: protein assay; in short: as §1
# [3] = target: T1, BH3-interacting domain death agonist (Homo sapiens) (UniProt P55957); assay: Binding affinity to Bid (unknown origin) assessed as induction of chemical shift perturbations by NMR titration method
# T1 sequence (whole entry): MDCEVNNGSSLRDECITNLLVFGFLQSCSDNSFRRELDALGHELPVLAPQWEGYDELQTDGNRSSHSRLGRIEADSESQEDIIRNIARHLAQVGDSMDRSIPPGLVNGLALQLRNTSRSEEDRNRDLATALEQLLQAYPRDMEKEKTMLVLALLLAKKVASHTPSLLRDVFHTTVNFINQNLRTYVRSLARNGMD
# [4] = target: T1, BH3-interacting domain death agonist (Homo sapiens); assay: Binding affinity to Bid (unknown origin) assessed as micelles formation at 0.25 to 5 equivalent by 1H NMR spectra analysis
# [5] = test system: HCT-116; assay: Cytotoxicity against human HCT116 cells assessed as decrease in cell viability after 72 hrs by resazurin dye based fluorescence assay; assay type: functional
# [6] = target: Bcl-2-like protein 1 (Homo sapiens) (UniProt Q07817); assay: Binding affinity to Bcl-XL (unknown origin) assessed as effect on protein HN resonances at 1.5 equivalent by HSQC 1H-15N NMR spectroscopy
# In short: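 Ligand titration into Bcl-xL, followed by 1H-15N HSQC spectra recorded on an 800 MHz spectrometer with a 5 mm z-gradient TCI cryoprobe.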
# [7] = target: Induced myeloid leukemia cell differentiation protein Mcl-1 (Homo sapiens) (UniProt Q07820); assay: Binding affinity to Mcl-1 (unknown origin) assessed as effect on protein HN resonances at 1.5 equivalent by HSQC 1H-15N NMR spectroscopy
# [8] = target: T1, BH3-interacting domain death agonist (Homo sapiens); assay: Binding affinity to Bid (unknown origin) at 2 equivalent assessed as interaction at Asp16/Ser17/Met18/Asp19 and Arg20 residues by 2D 1H-1H TOCSY analysis
# Sequence of Bcl-xL/BAK (Q07817 whole entry, the tested form may be a part): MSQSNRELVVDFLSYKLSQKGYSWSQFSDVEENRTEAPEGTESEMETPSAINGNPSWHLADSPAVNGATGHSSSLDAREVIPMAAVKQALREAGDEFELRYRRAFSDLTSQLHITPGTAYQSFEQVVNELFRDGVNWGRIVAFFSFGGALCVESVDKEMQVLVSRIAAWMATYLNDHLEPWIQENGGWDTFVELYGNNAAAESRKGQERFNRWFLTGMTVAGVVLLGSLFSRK
# Sequence of Bcl-xL/BAK (Q16611 whole entry, further chain, the tested form may be a part): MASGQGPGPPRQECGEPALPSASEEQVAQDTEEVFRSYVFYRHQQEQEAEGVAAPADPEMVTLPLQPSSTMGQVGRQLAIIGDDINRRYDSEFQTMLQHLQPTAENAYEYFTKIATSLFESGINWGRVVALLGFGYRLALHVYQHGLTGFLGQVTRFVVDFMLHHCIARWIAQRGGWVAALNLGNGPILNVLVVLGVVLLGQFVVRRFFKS
# Sequence of Induced myeloid leukemia cell differentiation protein Mcl-1/BH3-interacting domain death agonist (Q07820 whole entry, one chain of several, the tested form may be a part): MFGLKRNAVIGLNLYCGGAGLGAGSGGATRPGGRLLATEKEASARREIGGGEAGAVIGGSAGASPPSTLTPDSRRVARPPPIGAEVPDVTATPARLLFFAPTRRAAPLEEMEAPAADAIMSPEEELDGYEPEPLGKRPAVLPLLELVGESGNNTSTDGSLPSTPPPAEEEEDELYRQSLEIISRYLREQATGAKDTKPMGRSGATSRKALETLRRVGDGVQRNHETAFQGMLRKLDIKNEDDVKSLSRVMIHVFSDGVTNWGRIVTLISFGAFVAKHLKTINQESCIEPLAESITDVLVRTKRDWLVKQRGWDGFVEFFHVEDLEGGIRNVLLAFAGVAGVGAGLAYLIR
# Sequence of Bcl-2-like protein 1 (Homo sapiens) (Q07817 whole entry): as the sequence (Q07817 whole entry, the tested form may be a part) above
# Sequence of Induced myeloid leukemia cell differentiation protein Mcl-1 (Homo sapiens) (Q07820 whole entry, the tested form may be a part): as the sequence (Q07820 whole entry, one chain of several, the tested form may be a part) above
Ki [2] [µM],Activity [6],Activity [7],Structure (SMILES),Ki [1] [µM],Activity [3],Activity [4],Activity [5],Activity [8]
> 23,–,–,CCCCCCCCCCCCCc1cccc(O)c1,> 33,–,–,–,–
0.2,inactive,inactive,CCCCCCCCCCCCCc1cccc(O)c1C(=O)O [GINKGOLIC ACID 13:0],0.2,Active,Dose-dependent effect,inactive,Active
1.2,–,–,CCCCCCCCCCCc1cccc(O)c1C(=O)O,0.7,–,–,inactive,–
> 23,–,–,CCCCCCCCCc1cccc(O)c1C(=O)O,17.7,–,–,inactive,–
0.3,–,–,CCCC/C=C\CCCCCCCc1cccc(O)c1C(=O)O,0.2,–,–,inactive,–
> 23,–,–,CCCC/C=C\CCCCCc1cc(O)cc(O)c1C(C)=O,> 33,–,–,–,–
3.2,–,–,CCCC/C=C\CCCCCc1cccc(O)c1C(=O)O,5.8,–,–,inactive,–
> 23,–,–,CCCC/C=C\CCCCCCCc1cccc(O)c1,> 33,–,–,–,–
> 23,–,–,CCCCCCCCCCCc1cc(O)cc(O)c1C(C)=O,> 33,–,–,–,–
16.3,–,–,O=C(O)c1c(O)cccc1CCCCCCCCc1ccccc1,3.7,–,–,inactive,–
2.6,–,–,CC(C)=CCC[C@@H](C)[C@H]1C=C[C@@]2(C(=O)O)[C@H](CC(C)=C[C@@H]2/C=C(\C)C2CCC(C(=O)O)CC2)C1 (some centres undefined) [MEIOGYNIN A],–,–,–,–,–
> 23,–,–,CCCC/C=C\CCCCCCCc1cc(O)cc(O)c1C(C)=O,> 33,–,–,–,–
